Assay results as given in ChEMBL document CHEMBL1153088, “Discovery of benzo[g]indol-3-carboxylates as potent inhibitors of microsomal prostaglandin E(2) synthase-1” (Bioorg Med Chem, 2009).
pIC50: −log10 of the molar value. The source made the active and inactive calls. No cut-off for these calls is given here.

How the values were obtained:
[1] = target: T1, Prostaglandin E synthase (Homo sapiens) (UniProt O14684); experiment: Inhibition of mPGES1 in IL1-beta induced human A549 cell microsomal membrane at 10 uM assessed as enzyme residual activity by PGE2 formation assay relative to untreated control; format: microsomes; conditions: Microsome
T1 sequence (whole entry): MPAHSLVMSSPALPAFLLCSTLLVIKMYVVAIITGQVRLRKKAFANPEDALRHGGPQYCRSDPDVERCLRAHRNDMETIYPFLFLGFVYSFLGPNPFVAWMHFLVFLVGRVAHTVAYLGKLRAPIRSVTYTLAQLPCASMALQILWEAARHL
Summary of the method: (§1)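 Microsomes from A549 cells treated with IL-1β (1 ng/ml, 72 h) were used at 50 µg/ml in 0.1 M potassium phosphate pH 7.4 with 2.5 mM glutathione. Compound (DMSO 1% final) was preincubated 15 min at 4 °C, then PGH2 was added (20 µM final) for 1 min at 4 °C.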

[2] = target: T2, Prostaglandin G/H synthase 1 (Ovis aries) (UniProt P05979); experiment: Inhibition of ovine COX1 assessed as residual enzyme activity at 10 uM relative to untreated control
T2 sequence (whole entry): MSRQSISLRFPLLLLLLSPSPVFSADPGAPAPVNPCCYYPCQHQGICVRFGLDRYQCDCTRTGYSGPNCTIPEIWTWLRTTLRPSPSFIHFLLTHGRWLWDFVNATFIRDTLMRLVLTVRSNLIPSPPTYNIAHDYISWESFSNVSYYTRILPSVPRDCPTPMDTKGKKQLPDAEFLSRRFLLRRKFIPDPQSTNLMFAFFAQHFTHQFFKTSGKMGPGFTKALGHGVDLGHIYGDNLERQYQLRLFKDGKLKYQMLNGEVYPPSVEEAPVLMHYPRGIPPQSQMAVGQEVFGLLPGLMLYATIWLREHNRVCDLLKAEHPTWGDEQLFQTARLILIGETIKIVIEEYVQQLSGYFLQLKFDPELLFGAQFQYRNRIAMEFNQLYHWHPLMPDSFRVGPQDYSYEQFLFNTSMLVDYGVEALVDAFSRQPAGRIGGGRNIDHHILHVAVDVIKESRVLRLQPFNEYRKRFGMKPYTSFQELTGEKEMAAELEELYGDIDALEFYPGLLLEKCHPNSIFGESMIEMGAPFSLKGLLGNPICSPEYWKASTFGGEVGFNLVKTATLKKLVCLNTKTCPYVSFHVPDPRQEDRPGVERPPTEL
Summary of the method: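 Purified ovine COX-1 (50 units) in 1 ml of 100 mM Tris pH 8 containing 5 mM glutathione, 5 µM hemoglobin and 100 µM EDTA was preincubated with compound for 5 min at 4 °C and prewarmed 60 s at 37 °C. The reaction was started with 5 µM AA and run 5 min at 37 °C, and 12-HHT was analysed by HPLC.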

[3] = target: T1, Prostaglandin E synthase (Homo sapiens); experiment: Inhibition of mPGES1 in IL1-beta induced human A549 cells assessed as PGE2 production at 30 uM preincubated for 10 mins; format: cell-based; parameters: scale not given: the % may be the effect or the level left
Summary of the method: (§2)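 Intact IL-1β-induced A549 cells (4×10^6/ml PBS, 1 mM CaCl2) were preincubated with compound (DMSO ≤0.3%) for 10 min at 37 °C. [3H]PGE2 was separated by RP-18 SPE/HPLC and counted by liquid scintillation.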

Prostaglandin E synthase [4] = target: T3, Prostaglandin E synthase (Homo sapiens, UniProt O14684); experiment: Inhibition of mPGES1 in IL1-beta induced human A549 cell microsomal membrane assessed as blockade of conversion of PGH2 to PGE2; format: microsomes, Microsome; summary of the method: as §1
T3 sequence (O14684 whole entry): T1 sequence (whole entry)

[5] = target: T1, Prostaglandin E synthase (Homo sapiens); experiment: Inhibition of mPGES1 in IL1-beta induced human A549 cells assessed as PGE2 production at 5 uM preincubated for 10 mins; format: cell-based
Summary of the method: as §2, with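 “°C. They were then stimulated with 2.5 µM A23187 plus 1 µM AA and [3H]AA (18.4 kBq) for 15 min, and the reaction was stopped on ice.” for “°C.”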

Prostaglandin E synthase [6] = target: T3, Prostaglandin E synthase; experiment: Inhibition of mPGES1 in IL1-beta induced human A549 cells assessed as PGE2 production preincubated for 10 mins; format: cell-based; conditions: read-out: IC50
Summary of the method: as §2, with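 “°C. They were then stimulated with 2.5 µM A23187 plus 1 µM AA and [3H]AA (18.4 kBq) for 15 min, and the reaction was stopped on ice.” for “°C.”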

[7] = target: T4, Prostaglandin G/H synthase 2 (Homo sapiens) (UniProt P35354); experiment: Inhibition of COX2 in IL1-beta induced human A549 cells assessed as 6-keto-PGF1-alpha formation up to 30 uM preincubated for 15 mins by ELISA; format: cell-based
T4 sequence (whole entry): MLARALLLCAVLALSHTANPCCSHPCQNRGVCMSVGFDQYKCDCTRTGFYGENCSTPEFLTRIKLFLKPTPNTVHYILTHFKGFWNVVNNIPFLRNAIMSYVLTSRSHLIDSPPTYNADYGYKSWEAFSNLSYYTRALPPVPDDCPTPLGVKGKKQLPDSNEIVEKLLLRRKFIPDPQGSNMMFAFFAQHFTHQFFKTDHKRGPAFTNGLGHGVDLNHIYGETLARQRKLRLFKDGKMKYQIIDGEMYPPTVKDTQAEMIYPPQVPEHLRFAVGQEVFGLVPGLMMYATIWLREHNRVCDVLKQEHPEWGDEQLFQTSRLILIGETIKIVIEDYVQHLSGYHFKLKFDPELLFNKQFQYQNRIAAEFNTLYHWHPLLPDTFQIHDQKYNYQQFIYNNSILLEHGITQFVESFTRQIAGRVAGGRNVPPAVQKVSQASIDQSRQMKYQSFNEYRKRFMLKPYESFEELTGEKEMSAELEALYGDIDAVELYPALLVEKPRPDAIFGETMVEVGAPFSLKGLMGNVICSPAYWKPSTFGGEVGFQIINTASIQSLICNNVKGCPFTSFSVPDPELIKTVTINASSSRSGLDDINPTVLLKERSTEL
Summary of the method: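 A549 cells were induced with IL-1β (1 ng/ml, 72 h, 2% FCS). Cells at 5×10^6 per ml PBS with 1 mM CaCl2 were preincubated 15 min at 37 °C, then given 30 µM AA for 15 min at 37 °C, and the reaction was stopped on ice. Released 6-keto PGF1α was measured by monoclonal-antibody ELISA with β-galactosidase tracer read at 550 nm.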

[8] = target: Prostaglandin G/H synthase 1 (Homo sapiens) (UniProt P23219); experiment: Inhibition of COX1 in platelets assessed as inhibition of 12-HHT formation up to 30 uM uM by RP-HPLC
Summary of the method: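 Freshly isolated human platelets (10^8/ml PBS with 1 mM CaCl2) were preincubated with compound (DMSO ≤0.3%), then stimulated with 5 µM AA for 5 min at 37 °C. 12-HHT was extracted and quantified by RP-HPLC. Mean ± SE, n=3–5.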

Sequence of Prostaglandin G/H synthase 1 (Homo sapiens) (P23219 whole entry): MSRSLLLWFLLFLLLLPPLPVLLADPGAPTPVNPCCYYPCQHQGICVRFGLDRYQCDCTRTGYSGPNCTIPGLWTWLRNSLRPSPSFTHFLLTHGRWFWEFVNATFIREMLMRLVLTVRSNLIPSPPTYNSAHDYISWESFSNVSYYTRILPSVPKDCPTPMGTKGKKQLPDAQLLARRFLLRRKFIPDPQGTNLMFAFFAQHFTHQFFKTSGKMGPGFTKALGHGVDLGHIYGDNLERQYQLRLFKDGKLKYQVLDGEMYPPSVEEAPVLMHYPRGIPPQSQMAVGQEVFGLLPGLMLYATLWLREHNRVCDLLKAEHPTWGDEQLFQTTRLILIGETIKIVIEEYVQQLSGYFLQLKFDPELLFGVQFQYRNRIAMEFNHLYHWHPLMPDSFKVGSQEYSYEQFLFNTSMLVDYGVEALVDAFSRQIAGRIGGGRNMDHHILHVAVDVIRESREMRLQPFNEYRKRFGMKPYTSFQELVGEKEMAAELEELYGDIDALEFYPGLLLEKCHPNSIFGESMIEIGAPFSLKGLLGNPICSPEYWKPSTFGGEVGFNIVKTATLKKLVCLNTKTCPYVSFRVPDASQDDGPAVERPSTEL

| Activity [1] | Activity [2] | pIC50 (Prostaglandin E synthase [4]) | Compound | also measured |
| --- | --- | --- | --- | --- |
|  | 89% |  | CCOC(=O)c1c(Cc2cccc(OC)c2)[nH]c2c1cc(O)c1ccccc12 |  |
| 26% | 26% | 5.47 | CCOC(=O)c1c(Cc2ccc(Cl)cc2)[nH]c2c1cc(O)c1ccccc12 |  |
| 28% | 66% | 5.55 | CCOC(=O)c1c(Cc2cccc(Cl)c2)[nH]c2c1cc(O)c1ccc(-c3ccccc3)cc12 |  |
| 14% | 89% | 7.00 | CCOC(=O)c1c(Cc2ccccc2Cl)[nH]c2c1cc(O)c1ccccc12 | Activity [3]: 35%; pIC50 (Prostaglandin E synthase [6]): 4.69; inhibition [7]: inactive; inhibition [8]: inactive |

Second part, the compound before the results:

| Compound | Activity [1] | Activity [2] | pIC50 (Prostaglandin E synthase [4]) | also measured |
| --- | --- | --- | --- | --- |
| CCOC(=O)c1c(Cc2cccc(Cl)c2)[nH]c2ccc(O)cc12 | 55% |  |  |  |
| CCOC(=O)c1c(Cc2cccc(Cl)c2)n(Cc2ccccc2)c2c1cc(O)c1ccccc12 |  |  |  | Activity [3]: 35%; inhibition [1]: inactive |
| CCOC(=O)c1c(CCc2cccc(Cl)c2)[nH]c2ccc(O)cc12 | 65% |  |  |  |
| Cc1ccc(-c2cc(C(F)(F)F)nn2-c2ccc(S(N)(=O)=O)cc2)cc1 |  |  |  | inhibition [5]: Active |
| CCOC(=O)c1c(Nc2cccc(Cl)c2)[nH]c2ccc(O)cc12 | 83% |  |  |  |
